# Reference: ChEMBL document CHEMBL5724801, “EUbOPEN Chemogenomics Library - Multiplex” (2024)
# Values joined by “and” are separate entries in the source; they are usually repeats but may differ in a detail not shown here. Identical values can stand only once.
# Tested on: Fibroblast
# Test: Multiplex assay against human fibroblast
# Assay type: toxicity, cell-based
# Outline: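 Cells were classed with CellPathfinder machine-learning gating, first as Hoechst high-intensity objects or normal cells, then (normal cells) as healthy, pyknosed or fragmented nuclei, and finally (pyknosed cells) as mitotic or apoptotic. Staining of live cells at seeding used Hoechst33342, BioTracker Green Microtubule Cytoskeleton Dye, MitoTracker Red and Annexin V Alexa Fluor 680, with imaging on a CQ1 microscope at 37°C and 5% CO2 after compound addition. Tubulin, mitochondrial-mass and membrane-permeability phenotypes are per cents of healthy-nucleus cells.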
# [1] = 12 h, 1 µM, compound concentration 1 uM
# [2] = 12 h, 10 µM, compound concentration 10 uM
# [3] = 24 h, 1 µM, compound concentration 1 uM
# [4] = 24 h, 10 µM, compound concentration 10 uM
# [5] = 48 h, 1 µM, compound concentration 1 uM
# [6] = 48 h, 10 µM, compound concentration 10 uM
smiles,measurement,setting,value
S=C(NCCCc1c[nH]cn1)NCCCN(Cc1ccc(Cl)c(Cl)c1)c1ccc(Br)cn1,Population Apoptotic (%),[1],40% and 31%
same,Population Fragmented Nuclei (%),[1],13% and 30%
same,Population Healthy Nuclei (%),[1],71% and 50%
same,Population Hoechst High Intensity Objects (%),[1],5% and 4%
same,Population Membrane Permeable-Phenotype (%),[1],1% and 5%
same,Population Mitochondria Different-Phenotype (%),[1],5% and 6%
same,Population Mitotic Cells (%),[1],60% and 68%
same,Population Normal (%),[1],94% and 95%
same,Population Pyknosed Nuclei (%),[1],14% and 18%
same,Population Tubulin-Different-Phenotype (%),[1],26% and 37%
same,Total Cell Count,[1],142 and 181
same,Population Apoptotic (%),[2],47% and 52%
same,Population Fragmented Nuclei (%),[2],27% and 34%
same,Population Healthy Nuclei (%),[2],56% and 53%
same,Population Hoechst High Intensity Objects (%),[2],3% and 5%
same,Population Membrane Permeable-Phenotype (%),[2],0%
same,Population Mitochondria Different-Phenotype (%),[2],15% and 10%
same,Population Mitotic Cells (%),[2],52% and 47%
same,Population Normal (%),[2],96% and 94%
same,Population Pyknosed Nuclei (%),[2],16% and 12%
same,Population Tubulin-Different-Phenotype (%),[2],89%
same,Total Cell Count,[2],220 and 279
same,Population Apoptotic (%),[3],69% and 23%
same,Population Fragmented Nuclei (%),[3],15% and 30%
same,Population Healthy Nuclei (%),[3],74% and 57%
same,Population Hoechst High Intensity Objects (%),[3],4% and 1%
same,Population Membrane Permeable-Phenotype (%),[3],2%
same,Population Mitochondria Different-Phenotype (%),[3],2% and 6%
same,Population Mitotic Cells (%),[3],30% and 76%
same,Population Normal (%),[3],95% and 98%
same,Population Pyknosed Nuclei (%),[3],9% and 11%
same,Population Tubulin-Different-Phenotype (%),[3],28% and 42%
same,Total Cell Count,[3],137 and 183
same,Population Apoptotic (%),[4],66% and 61%
same,Population Fragmented Nuclei (%),[4],22% and 27%
same,Population Healthy Nuclei (%),[4],61% and 59%
same,Population Hoechst High Intensity Objects (%),[4],1% and 4%
same,Population Membrane Permeable-Phenotype (%),[4],0% and 2%
same,Population Mitochondria Different-Phenotype (%),[4],19% and 7%
same,Population Mitotic Cells (%),[4],33% and 38%
same,Population Normal (%),[4],98% and 95%
same,Population Pyknosed Nuclei (%),[4],15% and 13%
same,Population Tubulin-Different-Phenotype (%),[4],93% and 95%
same,Total Cell Count,[4],214 and 248
same,Population Apoptotic (%),[5],75% and 35%
same,Population Fragmented Nuclei (%),[5],27% and 30%
same,Population Healthy Nuclei (%),[5],67% and 59%
same,Population Hoechst High Intensity Objects (%),[5],3% and 4%
same,Population Membrane Permeable-Phenotype (%),[5],0% and 5%
same,Population Mitochondria Different-Phenotype (%),[5],0% and 3%
same,Population Mitotic Cells (%),[5],25% and 64%
same,Population Normal (%),[5],96% and 95%
same,Population Pyknosed Nuclei (%),[5],5% and 10%
same,Population Tubulin-Different-Phenotype (%),[5],24% and 36%
same,Total Cell Count,[5],156 and 178
same,Population Apoptotic (%),[6],62% and 63%
same,Population Fragmented Nuclei (%),[6],27% and 31%
same,Population Healthy Nuclei (%),[6],59% and 60%
same,Population Hoechst High Intensity Objects (%),[6],6% and 5%
same,Population Membrane Permeable-Phenotype (%),[6],0%
same,Population Mitochondria Different-Phenotype (%),[6],7% and 1%
same,Population Mitotic Cells (%),[6],37% and 36%
same,Population Normal (%),[6],93% and 94%
same,Population Pyknosed Nuclei (%),[6],12% and 7%
same,Population Tubulin-Different-Phenotype (%),[6],91% and 86%
same,Total Cell Count,[6],230 and 293
